The list is not random: actives were taken first. Their share in the collection is about 2.5%.
TRPC4 block: TRPC4 (mouse) channel inhibition. Q9QUQ5. HEK293 TRPC4beta/mu-opioid, DAMGO-evoked Fluo4 calcium flux; stronger effect = lower value. B-score at 10 µM. 0.39% of 300,000 active;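 active = B-score over 3 SD under the library average, no early fluorescence shift, positive overall ratio signal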
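Assay system: HEK293 cells with stable TRPC4beta plus mu-opioid receptor expression. Dosing: single dose. Measured by: Fluo4 Ca2+ flux fluorescence. Also added: DAMGO in two steps, submaximal then maximal. Read-out: B score from integrated Fluo4 fluorescence ratio.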
TRPC4 act: TRPC4 (mouse) channel activation; Q9QUQ5; HEK293 TRPC4beta/mu-opioid, Fluo4 calcium fluorescence; stronger effect = higher value; B-score at 10 µM; 0.49% of 310,000 active;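 active = B-score above 5 SD of library B-scores, and initial fluorescence ratio not above library mean plus 5 SD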;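 note: positive B-score marks a calcium rise read as TRPC4 activation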
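Material: HEK293 stable line with TRPC4beta plus mu-opioid receptor; technique: Fluo4 calcium-sensitive dye fluorescence, kinetic, 1 Hz baseline; timing: Fluo4 dye loading 45 min at room temperature, 110 s recording; controls: assay buffer as low control, maximal DAMGO as high control; read-out: integrated baseline-normalised fluorescence ratio, converted to per-well B score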
TRPC6 activator: mouse TRPC6 channel activation. HEK293-TRPC6 membrane potential dye fluorescence; stronger effect = higher value. B-score at 10 µM. 0.13% of 310,000 active. AID 2550;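 active = B-score of the integrated fluorescence ratio above library mean plus 3 SD, and starting fluorescence ratio within library mean plus 5 SD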;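 note: higher score means more depolarization so channel activation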
Target sequence (Q61143 whole entry, looked up): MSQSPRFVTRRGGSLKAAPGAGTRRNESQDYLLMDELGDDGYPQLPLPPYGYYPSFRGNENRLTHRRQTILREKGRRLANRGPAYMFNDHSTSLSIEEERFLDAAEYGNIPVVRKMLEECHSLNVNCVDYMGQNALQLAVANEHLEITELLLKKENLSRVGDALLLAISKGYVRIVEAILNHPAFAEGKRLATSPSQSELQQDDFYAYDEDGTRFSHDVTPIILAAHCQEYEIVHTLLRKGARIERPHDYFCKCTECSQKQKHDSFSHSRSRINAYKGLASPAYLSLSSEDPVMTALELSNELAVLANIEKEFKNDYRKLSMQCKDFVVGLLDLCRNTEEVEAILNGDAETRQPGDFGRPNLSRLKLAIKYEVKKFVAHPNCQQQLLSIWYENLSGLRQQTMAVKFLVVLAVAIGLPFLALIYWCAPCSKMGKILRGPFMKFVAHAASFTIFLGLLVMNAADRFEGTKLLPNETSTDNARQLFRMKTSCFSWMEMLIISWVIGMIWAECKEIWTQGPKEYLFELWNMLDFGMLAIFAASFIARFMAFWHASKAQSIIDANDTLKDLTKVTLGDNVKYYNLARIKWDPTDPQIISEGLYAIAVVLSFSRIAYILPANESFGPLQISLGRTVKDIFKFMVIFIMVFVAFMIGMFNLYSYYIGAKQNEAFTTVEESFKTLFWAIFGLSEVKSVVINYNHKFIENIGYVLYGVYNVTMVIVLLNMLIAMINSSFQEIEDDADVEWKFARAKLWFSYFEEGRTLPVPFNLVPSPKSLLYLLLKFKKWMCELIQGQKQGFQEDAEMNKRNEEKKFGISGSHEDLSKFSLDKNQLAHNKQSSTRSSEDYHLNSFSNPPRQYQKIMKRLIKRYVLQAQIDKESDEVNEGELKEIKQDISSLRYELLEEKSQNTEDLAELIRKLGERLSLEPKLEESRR
TRPC4 potent: allosterically enhances the mouse TRPC4 cation channel; HEK293 TRPC4beta/mu-opioid, DAMGO EC20, Fluo-4 Ca2+ flux; stronger effect = higher value; B-score at 10 µM; 0.42% of 310,000 active; AID 2227;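 active = B-score of calcium response area above 5 SD of library B-scores, with initial fluorescence ratio within 5 SD of library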;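 note: B-score of integrated fluorescence ratio over time as area under calcium response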
Platelet DG rel: platelet dense granule release activity; 0.22% of 300,000 active; human platelet-rich plasma, SFLLRN dense granule ATP release, luminescence; AID 1663; inhibition, %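 (compounds screened at 7.5 µM in platelet-rich plasma)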;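 active = mean replicate score, as percent of positive control, at or above 50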
TRPC6 inh: inhibitors of mouse TRPC6 channel; Q61143; HEK293-TRPC6, membrane potential dye, ACh-evoked depolarization; stronger effect = lower value; B-score at 10 µM; 1.1% of 310,000 active; AID 2553;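 active = B-score under library mean minus 3 SD, initial fluorescence not abnormally high, positive integrated signal ratio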;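 note: B-score derived from integrated fluorescence ratio over the kinetic read; more negative B-score means stronger inhibition of depolarization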
TRPC4 sel inh 2: mouse TRPC4 off-target activity of TRPC6 inhibitors, second screen; shares compounds with TRPC6 inh; HEK293 TRPC4/MOR, membrane potential dye fluorescence; channel activated by saturating DAMGO dose; inhibition, % at 10 µM; 42% of 920 active; AID 2776;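 active = compounds whose fluorescence signal differed from control wells by over 3 SD, either direction, in both duplicate plates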
TRPC4 spec: selectivity of TRPC6 inhibitors: effect on mouse TRPC4; HEK293 TRPC4/mu-opioid, membrane potential fluorescence; activity change, negative = inhibition, % at 10 µM; shares compounds with TRPC6 inh; 61% of 920 active;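 active = rise or fall in signal beyond 3 SD of buffer-only wells in both replicate plates, either sign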;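 note: integrated kinetic ratio of fluorescence range over baseline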
HEK293 MPD ctr 2-1: second check of TRPC6 inhibitor effects in parental HEK293 cells; shares compounds with TRPC6 inh; parental HEK293 membrane potential dye fluorescence; maximal acetylcholine challenge after compound addition; signal change vs control, % at 10 µM; 31% of 920 active; AID 2779;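 active = membrane potential signal moving either way by over 3 SD of the maximum-effect control, in both duplicate plates, meaning non-specific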
HEK293 MPD ctr-1: counter-screen for TRPC6 inhibitors: effect in parental HEK293 cells | shares compounds with TRPC6 inh | parental HEK293 membrane potential dye fluorescence | membrane potential signal change, % at 10 µM | 60% of 920 active | AID 2780;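 active = membrane potential signal shifting up or down by more than 3 SD of buffer-only wells, on both duplicate plates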
HEK293 MPD ctr-2: parental HEK293 nonspecific activity of TRPC6 modulators; shares compounds with TRPC6 inh; membrane potential dye fluorescence; membrane potential signal change, % at 10 µM; 51% of 2,400 active; AID 488924;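 active = membrane potential signal moves up or down beyond 5 SD from buffer-only wells, on both duplicate plates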
HEK293 MPD ctr 2-2: second check of TRPC6 modulator effects in parental HEK293 cells. membrane potential dye fluorescence; after compound, maximal acetylcholine stimulation. shares compounds with TRPC6 inh. 14% of 2,400 active. AID 488926. inhibition, % at 10 µM;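 active = membrane potential signal drops by more than 5 SD from the mean control signal, in both duplicate plates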;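 note: plate controls were acetylcholine ECmax control wells for no effect and buffer only wells for full effect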
TRPC4 ctr mod: selectivity of TRPC6 modulators against mouse TRPC4. shares compounds with TRPC6 inh. percent change from control (negative = decrease, positive = increase), % at 10 µM. HEK293 TRPC4/mu-opioid, membrane potential fluorescence. AID 488927. 69% of 2,400 active;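 active = membrane potential signal moved up or down beyond 5 SD of buffer control wells, in both duplicate plates, actives on both sides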;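 note: plate controls were assay buffer wells for no effect and DAMGO maximal-effect wells for full effect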
TRPC4 ctr inh 2: mouse TRPC4 off-target activity of TRPC6 modulators, second screen | inhibition, % at 10 µM | 55% of 2,400 active | HEK293 TRPC4/mu-opioid, membrane potential dye fluorescence; stimulated with maximal-effect DAMGO | shares compounds with TRPC6 inh;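 active = drop in membrane potential signal beyond 5 SD of the control wells in both duplicate plates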;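 note: TRPC4 counter screen for TRPC6 hits run under conditions tuned for TRPC6 not TRPC4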
TRPC6 inh conf: mouse TRPC6 inhibitor confirmation; shares compounds with TRPC6 inh; HEK293-TRPC6, membrane potential dye, ACh-evoked depolarization; inhibition, % at 10 µM; 43% of 3,300 active; AID 488960;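 active = fluorescence ratio falls more than 5 SD below the full-stimulation control mean, in both duplicate runs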;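 note: integrated fluorescence ratio of peak minus minimum over baseline after agonist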
TRPC6 act conf: confirmation of mouse TRPC6 activators. shares compounds with TRPC6 inh. HEK293-TRPC6 membrane potential dye fluorescence, FDSS. activation, % at 10 µM. 11% of 2,800 active;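 active = ratio signal rise beyond 5 SD above unstimulated control wells' mean, seen in both duplicate runs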;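 note: plate controls were buffer EC0 wells for no effect and acetylcholine ECmax response for full effect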
* = called active by the depositor; i = inactive; x = no result shown.

SMILES | TRPC4 block | TRPC4 act | TRPC6 activator | TRPC4 potent | Platelet DG rel | TRPC6 inh | HEK293 MPD ctr-2 | HEK293 MPD ctr 2-2 | TRPC4 ctr mod | TRPC4 ctr inh 2 | TRPC6 inh conf | TRPC6 act conf | others
COc1ccc(-c2nnc(C)c3nocc23)cc1 | i | i | i | i | 5 | i | x | x | x | x | x | x
CN(C)CCCNc1oc(-c2ccc(Cl)cc2)nc1C#N | i | i | i | i | 7 | i | x | x | x | x | x | x
N#Cc1cc2[nH]c3ccccc3c2[n+](-c2ccc([N+](=O)[O-])cc2)c1N | i | i | i | i | -23 | -9.9* | -322%* | 94%* | -18%* | 97%* | 75%* | i
NS(=O)(=O)c1ccc(NCc2ccccc2OCc2ccc(F)cc2)cc1 | i | i | i | i | 16 | i | x | x | x | x | x | x
O=C(CCC1CCCCC1)NCCN1C2=NC[C@@H](Cc3ccccc3)N2C[C@H]1Cc1ccc(O)cc1 | i | i | i | i | 1 | -5.5* | i | i | i | i | i | i
COc1ccc(N2CCN(C(=O)CNC(=O)c3ccccc3Cl)CC2)cc1 | i | i | i | i | -8 | i | x | x | x | x | x | x
CN(CC(=O)Nc1c(Cl)cccc1Cl)C(=O)Cc1ccc2c(c1)CCC2 | i | i | i | i | -3 | i | x | x | x | x | x | x
CCC(C)(C)n1nnnc1CN1CCN(c2nc3cc(OC)ccc3cc2C#N)CC1 | i | i | i | i | 8 | i | x | x | x | x | x | x
COc1ccccc1C(CNC(=O)C(C)(C)Oc1ccc(Cl)cc1)N1CCCC1 (stereo unspecified) | i | i | i | i | 11 | -5.7* | 194%* | i | 33%* | 42%* | 52%* | x
CCCCNC(=S)Nc1ccc2nc3n(c(=O)c2c1)CCCCC3 | i | i | i | i | -6 | i | x | x | x | x | x | x
CCOC(=O)c1sc(NC(=O)CCCn2nc([N+](=O)[O-])cc2C)c(C(=O)OCC)c1C | i | i | i | i | 4 | i | x | x | x | x | x | x
Cc1ccccc1/C=N/Nc1nc2ccccc2[nH]1 | i | i | i | i | -1 | i | x | x | x | x | x | x
C(=N\Nc1nc2ccccc2[nH]1)/c1c[nH]c2ccccc12 | i | i | i | i | 0 | -9.7* | -105%* | i | -26%* | 74%* | 56%* | i
C#Cc1cccc(C(=O)N2CCCC(Nc3cccc(F)c3)C2)c1 (stereo unspecified) | i | i | i | i | -4 | i | x | x | x | x | x | x
CCN(CC)C(=O)COCc1cc(-c2ccc3c(c2)OCO3)on1 | i | i | i | i | -2 | -7* | x | x | x | x | i | i | TRPC4 sel inh 2=i;TRPC4 spec=i;HEK293 MPD ctr 2-1=i;HEK293 MPD ctr-1=i
CCOc1ccc(NC(=O)CC2C(=O)N(CC)C(=S)N2CCNC(C)=O)cc1 (stereo unspecified) | i | i | i | i | 14 | -5.5* | i | i | i | i | i | i
Cc1ccc(NC(=O)c2cccc3c2-c2ccccc2C3=O)cc1C | i | i | i | i | 4 | -7.3* | x | x | x | x | i | i | TRPC4 sel inh 2=i;TRPC4 spec=i;HEK293 MPD ctr 2-1=i;HEK293 MPD ctr-1=i
COc1cc2c(cc1OC)C(COc1ccc(C(C)C)cc1)NCC2 (stereo unspecified) | i | i | i | i | 0 | i | x | x | x | x | x | x
COc1ccc(C)cc1NCc1ccc([N+](=O)[O-])cc1 | i | i | i | i | 0 | i | x | x | x | x | x | x
Cc1c(C)n(C)c2ccc(C(=O)N3CCN(c4ccccc4)CC3)cc12 | i | i | i | i | -6 | -7.2* | i | i | i | i | 40%* | i
COc1cc(C2c3c(n[nH]c3C)C(=O)N2c2ccc(C)cc2)ccc1O (stereo unspecified) | i | i | i | i | 2 | i | x | x | x | x | x | x
Cc1cc(N2CCCCC2)nc2ccc(NC(=O)CCC(=O)NCCC(C)C)cc12 | i | i | i | i | 2 | -8* | x | x | x | x | i | i | TRPC4 sel inh 2=i;TRPC4 spec=-16%*;HEK293 MPD ctr 2-1=224%*;HEK293 MPD ctr-1=-228%*
COc1cc2c(cc1OC)C(c1ccc(Cl)cc1)=NCC2 | i | i | i | i | 11 | -6.2* | -275%* | i | -40%* | 52%* | 44%* | i
O=C(COc1ccc(S(=O)(=O)N2CCOCC2)cc1)NCCN1CCOCC1 | i | i | i | i | -7 | i | x | x | x | x | x | x
CCN(CC)CCCNc1cc(C(F)(F)F)c(C#N)c2nc3ccccc3n12 | i | i | i | i | 2 | -6.5* | i | 66%* | -66%* | 71%* | 70%* | i
CN(C)c1cc[n+](CC(=O)c2ccc(-c3ccccc3)cc2)cc1 | i | i | i | i | 5 | -7.7* | x | x | x | x | i | x | TRPC4 sel inh 2=i;TRPC4 spec=-0.5%*;HEK293 MPD ctr 2-1=47%*;HEK293 MPD ctr-1=3.3%*
